One may read the Ki as the dissociation constant of the complex between target and ligand, obtained from inhibition or displacement. The term IC50 denotes the concentration that inhibits the measured activity by half. A high value points to lower potency.

Test [1] deals with MCF7. Briefly: Cytotoxicity against human MCF7 cells assessed as cell survival at 50 uM after 48 hrs by sulforhodamine-B assay. It is filed as functional. Conditions: MCF7, 48 h, read-out: Survival. The essentials: (§1)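 Cells plated at 10⁴ per well and left 24 h to attach, then exposed for 48 h at 37 °C under 5% CO₂, with triplicate wells per concentration. Cells were fixed, washed and stained 30 min with 0.4% (wt/vol) SRB in 1% acetic acid. Unbound dye was removed with four 1% acetic acid washes and bound stain recovered in Tris-EDTA. Colour was read on an ELISA reader and expressed as surviving fraction.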
On the technique in general: The SRB assay estimates cell density from bound dye.

Test [2] relates to MCF7. Briefly: Cytotoxicity against human MCF7 cells assessed as cell survival at 10 uM after 48 hrs by sulforhodamine-B assay. Type of test: functional. Conditions: MCF7, 48 h, read-out: Survival. The essentials:
as §1

Test [3] relates to MCF7. Briefly: Cytotoxicity against human MCF7 cells assessed as cell survival at 100 uM after 48 hrs by sulforhodamine-B assay. Type of test: functional. Conditions: MCF7, 48 h, read-out: Survival. The essentials:
as §1

The target of the next test is Carbonic anhydrase 9 (Homo sapiens, UniProt Q16790). The experiment in a line: Inhibition of human recombinant carbonic anhydrase 9 preincubated for 15 mins by stopped-flow CO2 hydrase assay.
Test [4] relates to MCF7. The experiment in a line: Cytotoxicity against human MCF7 cells assessed as cell survival at 25 uM after 48 hrs by sulforhodamine-B assay. The note with it: MCF7, 48 h, read-out: Survival. It is filed as functional. The essentials: as §1
The subject of test [5] is MCF7. Briefly: Cytotoxicity against human MCF7 cells after 48 hrs by sulforhodamine-B assay. Conditions: MCF7, 48 h.
The target in a further test is Carbonic anhydrase 1 (Homo sapiens, UniProt P00915). Briefly: Inhibition of human recombinant carbonic anhydrase 1 preincubated for 15 mins by stopped-flow CO2 hydrase assay.
The target of a further test is Carbonic anhydrase 2 (Homo sapiens, UniProt P00918). Briefly: Inhibition of human recombinant carbonic anhydrase 2 preincubated for 15 mins by stopped-flow CO2 hydrase assay.

Carbonic anhydrase 1, sequence (P00915 whole entry): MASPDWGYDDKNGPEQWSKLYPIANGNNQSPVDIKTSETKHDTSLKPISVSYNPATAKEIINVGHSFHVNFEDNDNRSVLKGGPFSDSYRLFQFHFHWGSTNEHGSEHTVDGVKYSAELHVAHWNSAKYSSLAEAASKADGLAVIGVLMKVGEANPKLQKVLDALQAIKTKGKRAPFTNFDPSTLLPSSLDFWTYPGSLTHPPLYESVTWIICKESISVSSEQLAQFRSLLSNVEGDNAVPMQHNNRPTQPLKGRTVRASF

As for `NS(=O)(=O)c1ccc(-n2cc(-c3ccc(Br)cc3)c3c(=S)[nH]c(=S)[nH]c32)cc1`, in the test on MCF7 [1], the viability at 50 µM turned out to be 21.9%. Also, the viability at 10 µM in the test with MCF7 [2] worked out at 33.7%. Besides, the viability at 100 µM with MCF7 [3] was found to be 22.5%. Also, the Ki on Carbonic anhydrase 9 worked out at 0.0071 µM. Also, the viability at 25 µM in the test on MCF7 [4] is 29.4%. This compound also returned an IC50 with MCF7 [5] of 7.56 µM.
Turning to `NS(=O)(=O)c1ccc(-n2cc(-c3ccc(Br)cc3)c3c(=O)n(C(=O)c4ccccc4)c(-c4ccccc4)nc32)cc1`, in the test with MCF7 [1], the viability at 50 µM was 28.4%. Besides, the viability at 10 µM in the test with MCF7 [2] turned out to be 36.6%. For the same compound, in the test on MCF7 [3], the viability at 100 µM stood at 26.8%. The inhibition constant (Ki) was 0.0065 µM at Carbonic anhydrase 9 and greater than 10 µM at Carbonic anhydrase 1. Also, the viability at 25 µM with MCF7 [4] worked out at 31.8%. Besides, the IC50 in the test with MCF7 [5] turned out to be 8.11 µM.
In the case of `CC(=O)CC(=O)Nc1c(C#N)c(-c2ccc(Br)cc2)cn1-c1ccc(S(N)(=O)=O)cc1`, the viability at 50 µM in the test with MCF7 [1] turned out to be 28%. Besides, the viability at 10 µM in the test on MCF7 [2] amounted to 29%. Besides, in the test with MCF7 [3], the viability at 100 µM was 29.1%. On Carbonic anhydrase 9, the Ki came to 0.0055 µM. Also, the viability at 25 µM in the test with MCF7 [4] amounted to 28.2%. Also, in the test with MCF7 [5], the 50% inhibitory concentration (IC50) came to 8.11 µM.
Take `N#Cc1c(-c2ccc(Br)cc2)cn(-c2ccc(S(N)(=O)=O)cc2)c1NC(=S)Nc1ccc(I)cc1`: the viability at 50 µM in the test on MCF7 [1] came out at 28.1%. Moreover, in the test on MCF7 [2], the viability at 10 µM is 31.2%. Further, the viability at 100 µM with MCF7 [3] is 28.8%. The inhibitory constant (Ki) at Carbonic anhydrase 9 came out at 0.46 µM. In addition, the viability at 25 µM with MCF7 [4] turned out to be 29%. The compound also yielded an IC50 in the test on MCF7 [5] of 8.15 µM.
Regarding `N#Cc1c(-c2ccc(Br)cc2)cn(-c2ccc(S(N)(=O)=O)cc2)c1NC(=S)Nc1ccc(Cl)cc1`, the viability at 50 µM in the test on MCF7 [1] worked out at 26%. The viability at 10 µM with MCF7 [2] was determined as 28.8%. In addition, in the test on MCF7 [3], the viability at 100 µM stood at 29%. Besides, the inhibition constant (Ki) at Carbonic anhydrase 9 was determined as 0.0903 µM. In addition, the viability at 25 µM with MCF7 [4] came to 25.7%. In the test on MCF7 [5], this compound gave an IC50 of 8.12 µM.
Consider `N#Cc1c(-c2ccc(Br)cc2)cn(-c2ccc(S(N)(=O)=O)cc2)c1NC(=S)Nc1ccccc1`, for which, in the test with MCF7 [1], the viability at 50 µM came to 22.7%. Also, the viability at 10 µM in the test on MCF7 [2] came to 30.8%. In the test on MCF7 [3], the viability at 100 µM was 21.7%. For the same compound, at Carbonic anhydrase 9, the Ki is 0.0624 µM. Further, the viability at 25 µM with MCF7 [4] turned out to be 23.5%. Also, inhibition with MCF7 [5] was half-maximal at 7.29 µM (IC50).
`COc1ccc(NC(=S)Nc2c(C#N)c(-c3ccc(Br)cc3)cn2-c2ccc(S(N)(=O)=O)cc2)cc1`: in the test with MCF7 [1], the viability at 50 µM is 24.9%. In the test on MCF7 [2], the viability at 10 µM was 26.2%. The viability at 100 µM in the test with MCF7 [3] worked out at 21.7%. Further, in the test with MCF7 [4], the viability at 25 µM is 26.3%. Moreover, inhibition with MCF7 [5] was half-maximal at 7.01 µM (IC50).
Taken in the same sequence, the figures for `Cc1ccc(-n2c(=S)[nH]c3c(c(-c4ccc(Br)cc4)cn3-c3ccc(S(N)(=O)=O)cc3)c2=N)cc1` were 22.9%, 25%, 24.5%, 24.2% and 6.46 µM.
For the compound `C/C(S)=N/c1c(C#N)c(-c2ccc(Br)cc2)cn1-c1ccc(S(N)(=O)=O)cc1`, the viability at 50 µM in the test on MCF7 [1] stood at 30%. Moreover, the viability at 10 µM in the test with MCF7 [2] worked out at 33%. In the test with MCF7 [3], the viability at 100 µM is 29.9%. The inhibition constant (Ki) at Carbonic anhydrase 9 stood at 0.006 µM. Moreover, in the test on MCF7 [4], the viability at 25 µM was determined as 31.2%. This compound also displayed an IC50 in the test with MCF7 [5] of 8.11 µM.
On to `N#Cc1c(-c2ccc(Br)cc2)cn(-c2ccc(S(N)(=O)=O)cc2)c1NC(=O)c1ccc(Br)cc1`, for which, in the test with MCF7 [1], the viability at 50 µM was 24.9%. Besides, the viability at 10 µM in the test with MCF7 [2] came to 35.8%. In the test with MCF7 [3], the viability at 100 µM was found to be 25.4%. In the test on MCF7 [4], the viability at 25 µM was 32.7%. The same compound had an IC50 with MCF7 [5] of 7.56 µM.
As to `Cc1nc(S)c2c(-c3ccc(Br)cc3)cn(-c3ccc(S(N)(=O)=O)cc3)c2n1`, the viability at 50 µM with MCF7 [1] is 19.8%. In addition, in the test on MCF7 [2], the viability at 10 µM worked out at 23.6%. Moreover, the viability at 100 µM in the test on MCF7 [3] was 23.1%. Further, the Ki at Carbonic anhydrase 9 was found to be 0.0054 µM. Besides, the viability at 25 µM with MCF7 [4] is 21.8%. This compound yielded an IC50 in the test with MCF7 [5] of 6.74 µM.
As for `NS(=O)(=O)c1ccc(-n2cc(-c3ccc(Br)cc3)c3c(=O)n(C(=O)c4ccc(Cl)cc4)c(-c4ccc(Cl)cc4)nc32)cc1`, the viability at 50 µM in the test with MCF7 [1] was determined as 20.1%. In addition, the viability at 10 µM with MCF7 [2] worked out at 54.9%. In the test with MCF7 [3], the viability at 100 µM was determined as 29.5%. Further, the inhibitory constant (Ki) on Carbonic anhydrase 2 is greater than 10 µM; at Carbonic anhydrase 9, 0.488 µM; on Carbonic anhydrase 1 it was greater than 10 µM. Moreover, the viability at 25 µM in the test on MCF7 [4] stood at 29.3%. The half-inhibitory concentration (IC50) in the test with MCF7 [5] is 13.1 µM.
On to `N#Cc1c(-c2ccc(Br)cc2)cn(-c2ccc(S(N)(=O)=O)cc2)c1NS(=O)(=O)c1ccccc1`, for which the viability at 50 µM in the test on MCF7 [1] came to 20.2%. Also, in the test on MCF7 [2], the viability at 10 µM came to 27.2%. Besides, in the test on MCF7 [3], the viability at 100 µM is 23.2%. In addition, the Ki on Carbonic anhydrase 9 turned out to be 0.849 µM. In addition, the viability at 25 µM in the test on MCF7 [4] is 29%. This compound also showed a 50% inhibitory concentration (IC50) with MCF7 [5] of 7.01 µM.
For the compound `Cc1ccc(S(=O)(=O)Nc2c(C#N)c(-c3ccc(Br)cc3)cn2-c2ccc(S(N)(=O)=O)cc2)cc1`, the viability at 50 µM in the test on MCF7 [1] came out at 22.2%. The viability at 10 µM with MCF7 [2] was found to be 32.4%. Further, in the test on MCF7 [3], the viability at 100 µM is 21.4%. Besides, the inhibition constant (Ki) at Carbonic anhydrase 9 came out at 0.171 µM. In addition, the viability at 25 µM in the test with MCF7 [4] was found to be 27.1%. Besides, it took 7.56 µM to reach half-maximal inhibition in the test on MCF7 [5] (IC50).
Consider `N#Cc1c(-c2ccc(Br)cc2)cn(-c2ccc(S(N)(=O)=O)cc2)c1N`, for which the half-maximal inhibitory concentration (IC50) in the test on MCF7 [5] stood at 7.56 µM.
For `N#Cc1c(-c2ccc(Br)cc2)cn(-c2ccc(S(N)(=O)=O)cc2)c1NC(=S)Nc1ccc(Br)cc1`, the viability at 50 µM with MCF7 [1] worked out at 27.7%. Moreover, the viability at 10 µM in the test on MCF7 [2] worked out at 29.8%. In addition, in the test on MCF7 [3], the viability at 100 µM was 29%. For the same compound, the viability at 25 µM in the test with MCF7 [4] came out at 28%. The compound further yielded a 50% inhibitory concentration (IC50) with MCF7 [5] of 8.15 µM.
As to `Nc1nc(=O)[nH]c2c1c(-c1ccc(Br)cc1)cn2-c1ccc(S(N)(=O)=O)cc1`, the viability at 50 µM in the test on MCF7 [1] stood at 20.3%. Besides, in the test with MCF7 [2], the viability at 10 µM worked out at 27%. Besides, the viability at 100 µM with MCF7 [3] amounted to 23.8%. Moreover, the inhibition constant Ki at Carbonic anhydrase 9 came to 0.0244 µM. The viability at 25 µM in the test with MCF7 [4] was 27.6%. Also, 6.74 µM corresponded to half-maximal inhibition in the test with MCF7 [5] (IC50).
Consider `N#Cc1c(-c2ccc(Br)cc2)cn(-c2ccc(S(N)(=O)=O)cc2)c1NC(=S)Nc1ccc([N+](=O)[O-])cc1`, for which the viability at 50 µM in the test with MCF7 [1] turned out to be 25.5%. Moreover, in the test with MCF7 [2], the viability at 10 µM was 28%. Further, the viability at 100 µM with MCF7 [3] stood at 26%. For the same compound, on Carbonic anhydrase 9, the inhibition constant (Ki) is 0.0866 µM. In addition, the viability at 25 µM in the test on MCF7 [4] was determined as 27.6%. The 50% inhibitory concentration (IC50) in the test on MCF7 [5] was 8.11 µM.
Turning to `Nc1nc(=S)[nH]c2c1c(-c1ccc(Br)cc1)cn2-c1ccc(S(N)(=O)=O)cc1`, in the test on MCF7 [1], the viability at 50 µM was 19.9%. Further, the viability at 10 µM in the test with MCF7 [2] turned out to be 23.1%. Also, the viability at 100 µM in the test with MCF7 [3] was 25%. In addition, the Ki on Carbonic anhydrase 9 came out at 0.0429 µM. The viability at 25 µM with MCF7 [4] is 25.5%. This compound also came in with an IC50 in the test with MCF7 [5] of 6.46 µM.
With `N#Cc1c(-c2ccc(Br)cc2)cn(-c2ccc(S(N)(=O)=O)cc2)c1NC(=S)Nc1ccc(S(N)(=O)=O)cc1`, in the test with MCF7 [1], the viability at 50 µM was determined as 25.5%. Besides, in the test on MCF7 [2], the viability at 10 µM came to 31.1%. Moreover, the viability at 100 µM in the test on MCF7 [3] came to 27.6%. Further, at Carbonic anhydrase 9, the Ki amounted to 0.0512 µM. Besides, the viability at 25 µM with MCF7 [4] turned out to be 29.1%. Besides, the midpoint of inhibition in the test on MCF7 [5], the IC50, lay at 8.13 µM.
